How the values were obtained:
[1] = Relaxation of KCl-induced contraction in guinea pig terminal ilea assessed as reduction of contraction force at 100 uM; assay type: functional, Cavia porcellus; parameters: scale not given: the % may be the effect or the level left
Procedure, shortened: (§1)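 Precontracted with 60 mM KCl at a resting tension of 4.9 mN. After a 45 min control period, compound (1–100 µM) was added cumulatively to steady state. Isometric force was recorded as % decrease; IC₅₀ from 4–6 experiments, mean ± SEM.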

[2] = Spasmolytic activity in guinea pig terminal ilea; assay type: functional, Cavia porcellus; procedure, shortened: as §1
[3] = Spasmolytic activity in guinea pig terminal ilea relative to resveratrol; assay type: functional, Cavia porcellus
Procedure, shortened: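 Ileal IC₅₀ was measured as for the KCl-precontracted (60 mM) guinea pig terminal ileum with cumulative dosing up to 100 µM. It is expressed as a potency index relative to resveratrol.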

[4] = Toxicity in guinea pig vascular smooth muscle; assay type: tissue-based, Cavia porcellus, Muscle tissue
Procedure, shortened: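 Guinea pig aortic rings in oxygenated Krebs–Henseleit at 35 °C, contracted with 90 mM KCl. Compound was added cumulatively up to 100 µM, and relaxation of isometric contraction force was recorded.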

[5] = Toxicity in guinea pig heart muscle; assay type: tissue-based, Cavia porcellus, Muscle tissue
Procedure, shortened: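 Guinea pig heart muscle in oxygenated Krebs–Henseleit at 35 °C. Isometric contraction force was measured in electrically stimulated papillary muscles (Purkinje fibres removed, diameter <0.87 mm). Chronotropic effect was measured as spontaneous activity of isolated right atria. Compounds were added cumulatively. Paired Student's t-test.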

[6] = Relaxation of KCl-induced contraction in guinea pig terminal ilea assessed as reduction of contraction force at 30 uM; assay type: functional, Cavia porcellus; parameters: scale not given: the % may be the effect or the level left; procedure, shortened: as §1

IC50 [2] [µM] | SMILES | Activity [1] [%] | Activity [3] | Activity [4] | Activity [5] | Activity [6] [%]
27.5 | COc1cc(NC(=O)c2cc(F)cc(F)c2)cc(OC)c1OC | 22.87 | 0.87 | Non-toxic | Non-toxic | –
30 | CN(C)c1ccc(NC(=O)c2cc(F)cc(F)c2)cc1 | 23.93 | 0.8 | Non-toxic | Non-toxic | –
3.25 | CSc1ccc(NC(=O)c2cc(F)cc(F)c2)cc1 | – | 7.39 | Non-toxic | Non-toxic | 2.8
26 | O=C(Nc1c(F)cc(F)cc1F)c1cc(F)cc(F)c1 | 9 | 0.92 | Non-toxic | Non-toxic | –

Continued, compound first:

SMILES | IC50 [2] [µM] | Activity [1] [%] | Activity [3] | Activity [4] | Activity [5] | Activity [6] [%]
O=C(Nc1ccc(F)cc1)c1cc(F)cc(F)c1 | 21 | 30.55 | 1.14 | Non-toxic | Non-toxic | –
O=C(Nc1c(F)cc(F)cc1F)c1ccc(F)cc1 | 42 | 28.35 | 0.57 | Non-toxic | Non-toxic | –
COc1cc(NC(=O)c2ccc(OC(F)(F)F)cc2)cc(OC)c1 | 7.5 | 11.99 | 3.2 | Non-toxic | Non-toxic | –
O=C(Nc1cc(F)cc(F)c1)c1ccc(F)cc1 | 8.5 | 1.66 | 2.82 | Non-toxic | Non-toxic | –
O=C(Nc1c(F)cc(F)cc1F)c1cc([N+](=O)[O-])cc([N+](=O)[O-])c1 | 32.5 | 25.66 | 0.74 | Non-toxic | Non-toxic | –
O=C(Nc1ccc(F)cc1F)c1cc(F)cc(F)c1 | > 100 | 51.13 | >0.24 | Non-toxic | Non-toxic | –
Oc1ccc(/C=C/c2cc(O)cc(O)c2)cc1 [RESVERATROL] | 24 | – | 1 | – | – | –

— ChEMBL document CHEMBL1150382, “Benzanilides with spasmolytic activity: chemistry, pharmacology, and SAR” (Bioorg Med Chem, 2008)
